The species named for experiment [1] is Rattus norvegicus. Description: In vitro antiuterotonic activity in rat oxytocic bioassay in the absence of Mg2+. The note with it: read-out: pA2 (converted). The class given is functional.
For experiment [2], the system named is Rattus norvegicus. As to the kind of experiment: In vivo antiuterotonic activity in the rat uterotonic assay. The experiment is classed as functional, organism-based. The note with it: read-out: pA2 (converted).
For experiment [3], the species on record is Rattus norvegicus. As to the kind of experiment: Inhibition of pressor response to exogenous AVP in the pitched rat preparation. The experiment is classed as functional, organism-based. The note with it: read-out: pA2 (converted). Summed up:
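Pressor test in pitched rats. Reported as the negative decadic log of the effective dose (mol/kg) that reduces the effect of a 1×10^-5 mg AVP dose to the level of […] AVP. Values are mean ± SE.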

For another experiment, the target named is Vasopressin V2 receptor (Bos taurus, UniProt P48044). Description: Inhibition of radioligand [3H]AVP binding to V2 receptor in bovine kidney inner medulla membrane. Summed up:
(§1)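 Competition binding with 10 nM [3H]AVP (17.4 Ci/mmol) and varying concentrations of unlabeled peptide. V1 used rat liver plasma membranes prepared by two-phase polymer separation. V2 used bovine kidney inner medulla membranes prepared by differential centrifugation. Kd came from a weighted nonlinear least-squares fit to logistic curves.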

Experiment [4] is filed under the species Rattus norvegicus. Description: In vitro antiuterotonic activity in rat oxytocic bioassay in the presence of 1 mM Mg2+. The experiment is classed as functional. The note with it: read-out: pA2 (converted). The method, boiled down: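 Isolated rat uterus in medium containing 1 mM Mg2+, with oxytocin-induced contractions challenged by the antagonist.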
For a further experiment, the target named is Vasopressin V1 receptor (Rattus norvegicus, UniProt P48974+P30560). As to the kind of experiment: Inhibition of radioligand [3H]AVP binding to V1 receptor in rat liver plasma membrane. The experiment is classed as cell membranes. The method, boiled down:
as §1

Experiment [5] is described as follows: Selectivity aUT/aP ratio of the compound. The class given is functional. The method, boiled down:
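Reciprocal of the ratio of effective doses in the uterotonic in vitro test (mol/L) and the pressor test (mol/kg). Where given in parentheses, the reciprocal of the ratio of the uterotonic in vivo dose (mol/kg) to the pressor dose (mol/kg).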

Residues, ends and D or L forms follow the SMILES beside them.

Broadly, the Kd is the equilibrium constant for the complex coming apart. A low value points to tighter binding.

Sequence of Vasopressin V2 receptor (P48044 whole entry): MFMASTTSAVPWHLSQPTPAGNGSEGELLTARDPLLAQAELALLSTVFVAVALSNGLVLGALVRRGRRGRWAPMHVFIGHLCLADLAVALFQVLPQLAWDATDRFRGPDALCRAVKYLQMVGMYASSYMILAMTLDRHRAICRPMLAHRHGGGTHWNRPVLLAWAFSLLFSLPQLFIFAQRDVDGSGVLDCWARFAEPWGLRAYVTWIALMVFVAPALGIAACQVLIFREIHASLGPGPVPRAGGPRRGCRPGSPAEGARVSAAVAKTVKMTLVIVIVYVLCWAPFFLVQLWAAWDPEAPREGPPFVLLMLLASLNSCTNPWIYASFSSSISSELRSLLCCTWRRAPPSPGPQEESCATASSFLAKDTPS

Take `CC[C@H](C)C1NC(=O)CC2(CCCCC2)SSC[C@@H](C(=O)N(C)CC(=O)N[C@@H](CCCN=C(N)N)C(=O)NCC(N)=O)NC(=O)[C@H](CC(N)=O)NC(=O)[C@H](CCC(N)=O)NC(=O)[C@H](Cc2ccccc2)NC1=O` (stereo in doubt): the Kb was 0.0316 µM in the experiment listed under Rattus norvegicus [1], 0.251 µM in the experiment with Rattus norvegicus [2], 0.0631 µM in the experiment filed under Rattus norvegicus [3] and 0.1 µM in the experiment filed under Rattus norvegicus [4]. The dissociation constant Kd at Vasopressin V2 receptor stood at 0.182 µM; at Vasopressin V1 receptor, 0.00828 µM.
With `CN(CC(=O)N[C@@H](CCCN=C(N)N)C(=O)NCC(N)=O)C(=O)[C@@H]1CSSC2(CCCCC2)CC(=O)NC(Cc2ccc(O)cc2)C(=O)N[C@@H](Cc2ccccc2)C(=O)N[C@@H](CCC(N)=O)C(=O)N[C@@H](CC(N)=O)C(=O)N1` (stereo in doubt), the Kb was 0.01 µM in the experiment filed under Rattus norvegicus [1], 0.1 µM in the experiment with Rattus norvegicus [2] and 0.01 µM in the experiment filed under Rattus norvegicus [3]. Also, the Kd on Vasopressin V2 receptor came to 0.23 µM; at Vasopressin V1 receptor, 0.00022 µM.
Consider `CCOc1ccc(CC2NC(=O)CC3(CCCCC3)SSC[C@@H](C(=O)N(C)CC(=O)N[C@@H](CCCN=C(N)N)C(=O)NCC(N)=O)NC(=O)[C@H](CC(N)=O)NC(=O)[C@H](CCC(N)=O)NC(=O)[C@H](Cc3ccccc3)NC2=O)cc1` (stereo in doubt), for which the Kb is 0.00398 µM in the experiment listed under Rattus norvegicus [1], 0.0794 µM in the experiment on Rattus norvegicus [2] and 0.01 µM in the experiment listed under Rattus norvegicus [3]. Besides, the Ratio in experiment [5] was 2.5. Besides, the Kd at Vasopressin V2 receptor worked out at 0.029 µM; on Vasopressin V1 receptor it was 0.00032 µM.
Turning to `CC[C@H](C)[C@@H]1NC(=O)C(Cc2ccccc2)NC(=O)CCSSC[C@H](C(=O)N(C)CC(=O)N[C@@H](CCCN=C(N)N)C(=O)NCC(N)=O)NC(=O)[C@H](CC(N)=O)NC(=O)[C@H](CCC(N)=O)NC1=O` (stereo in doubt) [listing 1 of 2 here], the Kb in the experiment filed under Rattus norvegicus [1] is 0.00501 µM; in the experiment with Rattus norvegicus [2], 0.0398 µM; in the experiment filed under Rattus norvegicus [3] it was 0.398 µM; in the experiment listed under Rattus norvegicus [4], 0.01 µM.
In the case of `CN(CC(=O)N[C@@H](CCCNC(=N)N)C(=O)NCC(N)=O)C(=O)[C@@H]1CSSC2(CCCCC2)CC(=O)N[C@@H](Cc2ccc(O)cc2)C(=O)N[C@@H](Cc2ccccc2)C(=O)N[C@@H](CCC(N)=O)C(=O)N[C@@H](CC(N)=O)C(=O)N1`, the Kd on Vasopressin V2 receptor is 0.24 µM; on Vasopressin V1 receptor it was 0.00059 µM.
`CC[C@H](C)[C@@H]1NC(=O)[C@@H](Cc2ccc(OC)cc2)NC(=O)CC2(CCCCC2)SSC[C@@H](C(=O)N(C)CC(=O)N[C@@H](CCCN=C(N)N)C(=O)NCC(N)=O)NC(=O)[C@H](CC(N)=O)NC(=O)[C@H](CCC(N)=O)NC1=O`: the Kb is 0.00251 µM in the experiment listed under Rattus norvegicus [1], 0.0316 µM in the experiment on Rattus norvegicus [2], 0.02 µM in the experiment listed under Rattus norvegicus [3] and 0.00631 µM in the experiment filed under Rattus norvegicus [4]. The Kd at Vasopressin V2 receptor came to 0.811 µM; on Vasopressin V1 receptor it was 0.002 µM.
Consider `CC[C@H](C)[C@@H]1NC(=O)C(Cc2ccccc2)NC(=O)CC2(CCCCC2)SSC[C@H](C(=O)N(C)CC(=O)N[C@@H](CCCN=C(N)N)C(=O)NCC(N)=O)NC(=O)[C@H](CC(N)=O)NC(=O)[C@H](CCC(N)=O)NC1=O` (stereo in doubt), for which the Kb in the experiment listed under Rattus norvegicus [1] was 0.01 µM; in the experiment with Rattus norvegicus [2] it was 0.0398 µM; in the experiment listed under Rattus norvegicus [3], 0.1 µM; in the experiment filed under Rattus norvegicus [4], 0.01 µM. Besides, the Ratio in experiment [5] was 10. Moreover, the Kd at Vasopressin V2 receptor is 0.311 µM; at Vasopressin V1 receptor it was 0.00828 µM.
For the compound `CN(CC(=O)N[C@@H](CCCN=C(N)N)C(=O)NCC(N)=O)C(=O)[C@@H]1CSSC2(CCCCC2)CC(=O)NC(Cc2ccccc2)C(=O)NC(Cc2ccccc2)C(=O)N[C@@H](CCC(N)=O)C(=O)N[C@@H](CC(N)=O)C(=O)N1` (stereo in doubt), the Kb in the experiment listed under Rattus norvegicus [1] was 0.00794 µM; with Rattus norvegicus [2] it was 0.0251 µM; in the experiment listed under Rattus norvegicus [3] it was 0.0158 µM. Besides, the Ratio in experiment [5] stood at 2. Besides, the figures for the Kd on Vasopressin V2 receptor and on Vasopressin V1 receptor were 0.098 µM and 0.00096 µM, respectively.
Regarding `CC[C@H](C)[C@@H]1NC(=O)[C@@H](Cc2ccc(OC)cc2)NC(=O)CC2(CCCCC2)SSC[C@@H](C(=O)N2CCC[C@H]2C(=O)N[C@@H](CCCN)C(=O)NCC(N)=O)NC(=O)[C@H](CC(N)=O)NC(=O)[C@H](CCC(N)=O)NC1=O`, the Kb in the experiment filed under Rattus norvegicus [1] was 0.00302 µM; in the experiment filed under Rattus norvegicus [3], 0.011 µM.
Consider `CC[C@H](C)[C@@H]1NC(=O)[C@@H](Cc2c[nH]c3ccccc23)NC(=O)CC2(CCCCC2)SSC[C@@H](C(=O)N(C)CC(=O)N[C@@H](CCCN=C(N)N)C(=O)NCC(N)=O)NC(=O)[C@H](CC(N)=O)NC(=O)[C@H](CCC(N)=O)NC1=O` (HELM PEPTIDE1{[dW].I.Q.N.C.[Sar].R.G.[am]}|CHEM1{[O=C(CC1(S[*:2])CCCCC1)[*:1]]}$PEPTIDE1,CHEM1,1:R1-1:R1|PEPTIDE1,CHEM1,5:R3-1:R2$$$V2.0), for which the Kb in the experiment listed under Rattus norvegicus [1] is 0.0126 µM; with Rattus norvegicus [2], 0.0316 µM; in the experiment listed under Rattus norvegicus [3], 0.0316 µM; in the experiment listed under Rattus norvegicus [4], 0.02 µM. Also, the dissociation constant Kd at Vasopressin V2 receptor was 300 µM; on Vasopressin V1 receptor it was 0.0038 µM.
Regarding `NC(=O)CC[C@@H]1NC(=O)[C@H](Cc2ccccc2)NC(=O)[C@H](Cc2ccc(O)cc2)NC(=O)CC2(CCCCC2)SSC[C@H](C(=O)N2CCC[C@H]2C(=O)N[C@@H](CCCN=C(N)N)C(=O)NCC(N)=O)NC(=O)[C@H](CC(N)=O)NC1=O`, the Ratio in experiment [5] worked out at 0.6.
On to `CC[C@H](C)[C@@H]1NC(=O)C(Cc2ccccc2)NC(=O)CCSSC[C@H](C(=O)N(C)CC(=O)N[C@@H](CCCN=C(N)N)C(=O)NCC(N)=O)NC(=O)[C@H](CC(N)=O)NC(=O)[C@H](CCC(N)=O)NC1=O` (stereo in doubt) [listing 2 of 2 here], for which the Kd on Vasopressin V2 receptor was 0.421 µM; at Vasopressin V1 receptor it was 0.0501 µM.
Consider `CN(CC(=O)N[C@@H](CCCN=C(N)N)C(=O)NCC(N)=O)C(=O)[C@@H]1CSSC2(CCCCC2)CC(=O)N[C@@H](Cc2ccc(O)cc2)C(=O)N[C@@H](Cc2ccccc2)C(=O)N[C@@H](CCC(N)=O)C(=O)N[C@@H](CC(N)=O)C(=O)N1`, for which the values for the Kb in the experiment listed under Rattus norvegicus [1] and in the experiment filed under Rattus norvegicus [3] were 0.112 µM and 0.0117 µM, respectively.
For the compound `CCOc1ccc(CC2NC(=O)CC3(CCCCC3)SSC[C@H](C(=O)N(C)CC(=O)N[C@@H](CCCN=C(N)N)C(=O)NCC(N)=O)NC(=O)[C@H](CC(N)=O)NC(=O)[C@H](CCC(N)=O)NC(=O)[C@H]([C@@H](C)CC)NC2=O)cc1` (stereo in doubt), the Kb in the experiment filed under Rattus norvegicus [1] is 0.00501 µM; in the experiment with Rattus norvegicus [2], 0.0316 µM; in the experiment filed under Rattus norvegicus [3], 0.398 µM; in the experiment listed under Rattus norvegicus [4] it was 0.00794 µM. In addition, in experiment [5], the Ratio came to 80. Moreover, the Kd at Vasopressin V2 receptor was 0.035 µM; at Vasopressin V1 receptor, 0.0131 µM.
